Measured values from the EternaBench riboswitch data.

Tested on: MS2 coat protein
Assay: apparent Kd, MS2 coat protein; higher = weaker binding; RNA-MaP array; FMN 200 µM where present
Outline: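 On Illumina sequencing-chip clusters, designs were transcribed by stalled E. coli RNA polymerase and titrated with SNAP-549-labelled MS2 coat protein (0.7 or 1.5 nM, doubling to 3 µM), without and then with constant ligand, in 100 mM Tris-HCl pH 7.5, 80 mM KCl, 4 mM MgCl2, BSA, DTT, yeast tRNA and Tween-20. Apparent Kd is the median of filtered per-cluster curve fits to green signal normalised to red-channel RNA signal and control-cluster median Fmax.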

[1] = designed as: OFF switch for flavin mononucleotide, no ligand
[2] = ligand present: flavin mononucleotide, designed as: OFF switch for flavin mononucleotide
[3] = designed as: ON switch for flavin mononucleotide, no ligand
[4] = ligand present: flavin mononucleotide, designed as: ON switch for flavin mononucleotide

| Sequence | apparent Kd [1] | apparent Kd [2] | apparent Kd [3] | apparent Kd [4] |
| --- | --- | --- | --- | --- |
| GAUUAACAUGAGGAUCACCCAUGUGAGGAUAUGGAAUGGCUCACUUUUCGAUUCCCGUCUAGAAGGCACAUCUU | 54.6 nM | 53.3 nM |  |  |
| UUGGACGUCGUAGGAUAUGUAGGAUAUUCCUACAUGAGGAUCACCCAUGUUGACAUGGAAGAAGGACAGAAGGACCAUGUCCAU |  |  | 451 nM | 14.8 nM |
| UUUGUUUUGCAAGGAUAUGUUUAAUUUUAUUUUCCUUACACAUGAGGAUCACCCAUGUUAUACUUACAGAAGGUGCGUAAUUUG | 158 nM | 151 nM |  |  |
| CCGAAUGUCACAGGAUAUGGUCCGGGCACGCGACCAGAAGGGUGAUCUCACAUGAGGAUCACCCAUGUGCAGUUGUUAAGCUGC |  |  | 23.8 nM | 106 nM |
| AAUAAACUCACAGGAUAUAGCAGAGGUCGCGUGAACUUACAGACGACUAUGCUAGAAGGGUGACCACAUGAGGAUCACCCAUGU |  |  | 869 nM | 149 nM |
| GGAUCGAAAGUGAGGAUAUGCUGGUCCUUGGAUCAGCAGAAGGCACAUGAGGAUCACCCAUGUGGUAACGGUCC | 33.8 nM | 172 nM |  |  |
| GUAGAGUCAGGAUAUACGAGAUCGAAAGAUCUGUGAUCCAUACAUGAGGAUCACCCAUGUAGAAGGGACUCUAC | 33.7 nM | 364 nM |  |  |
| GAGACACAUGAGGAUCACCCAUGUGAGGAUAUCCGAAGGACCAAAUUAAGAAUUAAAGGGAGAAGGCACAUAAA | 27 nM | 25.9 nM |  |  |
| AAGUCGUGAGGAUAUACAUGGAUAUACAUUUAUGUAGAACUACAUGAGGAUCACCCAUGUAGAAGGCACGAAUA | 56.2 nM | 147 nM |  |  |
| UUAUAUAGUGUGAGGAUAUGCUGGUCCUUGGAUCAGCAGAAGGCACAUGAGGAUCACCCAUGUAAUAUAUUAUU | 67.1 nM | 156 nM |  |  |
| ACUUCACAUGAGGAUCACCCAUGUCAGGAUAUCCAGCACUAGCAGGCUCGCUCUUGAAGGAGAAGGGACGGGUA | 46.1 nM | 54.6 nM |  |  |
| GGGCUGUCAGGAUAUACAUGAGGAUCACCCAUGUCGAGCUGUGAUAGGGCAAGAGUAGGUAGAAGGGACGAGAG | 34.7 nM | 36.1 nM |  |  |
| GGACGUCACAUCUACAUGAGGAUCACCCAUGUCUCUUGAUAUGAGGAUAUGUAUACGAAUCGUAUACAGAAGGCAUGGACGUCC |  |  | 26.9 nM | 28.8 nM |
| AGUCCGGAACAGAAGGACAUGAGGAUCACCCAUGUAGGAUAUGUUGUGCGGCGUUAGGGAGGUGCCUGCGUGUGGGCGGAUCUC |  |  | 14.1 nM | 6.56 nM |
| UAAGAGUGAGGAUAUACGUCGCUGGUCCGGAUGGACGCAUGACAUGAGGAUCACCCAUGUAGAAGGCACAAAAC | 35 nM | 130 nM |  |  |
| GUAGCUAUUAUUAUACAUGAGGAUCACCCAUGUUACAUGUGUAAGGAUAUUGAUGUUUUUAUUAUCAAGAAGGUACUAUGCUAC |  |  | 12.3 nM | 8.75 nM |
| GGUACCUUCACAGGAUAUGCUAUGCUUUGCGUAGCAGAAGGGUGAUACAUGAGGAUCACCCAUGUGGUGCCAGGGCGUGAGCCC |  |  | 283 nM | 278 nM |
| CAGUAGAUCCGAGGAUAUACAAUCCGGAAACGGUACAUGAGGAUCACCCAUGUAGAAGGCGGAUCUACAGGUACUAAAGUACCC | 5.99 nM | 7.8 nM |  |  |
| ACAUGAGGAUCACCCAUGUUAUGUUGGGUACUAAAUUAUUCGUAGGAUAUCGUAGCUAGUUUGUGCGAGAAGGACGCAGUUUUU | 257 nM | 277 nM |  |  |
| GCAGGAUAAGUGAGGAUAUACCUCUGGAUACAGAGGUAGAAGGUACAUGAGGAUCACCCAUGUCUAUAACCUGC | 14.6 nM | 16.1 nM |  |  |
| UAAUAUUUAUGAUAUUAUUACAGUAGAAGGCUAUACAUGUGGAUACAUGAGGAUCACCCAUGUAUAGAGGAUAUAUACAUAUAU | 964 nM | 351 nM |  |  |
| AUGACAUGCAGAGCGCAACGGCGUACAUGAGGAUCACCCAUGUAGGAUAUACUACACAAAGUGUAGUAGAAGGACAUGCGACUG | 18.6 nM | 21.3 nM |  |  |
| CCCAGUUAGGAAGGAUAUUGUACAUGAGGAUCACCCAUGUAAUAAAUGAGGAUCUCGGAUGUAUACAAGAAGGUCCGGAUAGGC | 71.6 nM | 136 nM |  |  |
| CUUUUGUGAGGAUAUCAGUAGUAAAUUAAUAAAAUUACUACUGAGAAGGCACAUGAGGAUCACCCAUGUUCCUU | 14.5 nM | 29.5 nM |  |  |
| CCGGGUCGGGAGGAUAUUCGGGCCCAAGGGCUUGGAGAAGGCUCGACAUGAGGAUCACCCAUGUAAGUGUAAGG | 345 nM | 698 nM |  |  |
| AGCACGAAAGUGCAACGAUGUACGAGAAGGACAUGAGGAUCACCCAUGUAGCAGUAACUGCAAAUGUAGGAUAUCGUACAUCGA | 6.54 nM | 14.7 nM |  |  |
| GAAUUCGCAUGAGGAUAUGCACUCAUUUCAUGUGCAGAAGGUAUAACAUUAGACAUGAGGAUCACCCAUGUAUUGGUCAGUAAC |  |  | 15 nM | 13.4 nM |
| AAUAACAGAGGAUAUACUGUUUUAUGUGUUUGUUGUUUUGAACAUGAGGAUCACCCAUGUAGAAGGCUGAAUGA | 28.1 nM | 25.9 nM |  |  |
